96 compounds from ChEMBL document CHEMBL4513216, “Probing the Open Global Health Chemical Diversity Library for Multistage-Active Starting Points for Next-Generation Antimalarials” (ACS Infect Dis, 2020) can be followed below.

A short description of this data set: Toxicity liver stage against HepG2, at 10uM. The data set is classed as cell-based. Details: test concentration 10 uM, cell line HepG2-A16-CD81EGFP. Particulars: human, HepG2-A16-CD81EGFP cells; read-out: INHIBITION
The procedure, abridged: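 Uninfected HepG2-A16-CD81EGFP cells, 3 × 10^3 per well, 1536-well, plated on prespotted compound at 10 μM final, parasite-free screening media added to match infected plates; puromycin 10 μM positive, DMSO 0.5% negative; run in parallel with 48 h PbLuc assay at 37 °C, 5% CO2; viability by CellTiter-Glo luminescence, normalized to controls.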
As to `COc1cccc(N2CCN(C(=O)c3noc4c3CCCC4)CC2)c1`, the cytotoxicity at 10 µM was found to be 11.7%.

Consider `CN1CC=C(c2noc(CCC(=O)N3CCOCC3)n2)CC1`, for which the cytotoxicity at 10 µM is -0.687%.

On to `COc1ccc(-c2nc(C#N)c(N(C)C)o2)cc1S(=O)(=O)N(C)C`, for which the cytotoxicity at 10 µM was -7.19%.

Regarding `COc1cc(N2C[C@H](C(=O)NC3CC3)[C@@H]3CCO[C@@H]3C2)ncn1`, the cytotoxicity at 10 µM was -5.47%.

Regarding `Cn1cc(N2CCC3(CCN(C(=O)[C@H]4CCCO4)C3)C2=O)cn1` (stereo partly specified), the cytotoxicity at 10 µM came to 0.893%.

On to `COc1ncccc1C(=O)N1CC[C@H]2C[C@@H](c3nccs3)O[C@@H]2C1`, for which the cytotoxicity at 10 µM is -0.123%.

As for `Cc1cccc(Cn2c(=O)[nH]c3csnc3c2=O)c1`, the cytotoxicity at 10 µM came to 3.46%.

Regarding `COc1ccc(N2CCC(C(=O)/N=c3/[nH]ccs3)CC2)nn1`, the cytotoxicity at 10 µM is -13.6%.

As to `Cc1cccnc1NC(=O)CC1(Cn2cnnn2)CCCCC1`, the cytotoxicity at 10 µM was -5.62%.

In the case of `CN1CC(Oc2ccc(Cl)cc2)=NC(SCC(=O)c2ccccc2)=N1`, the cytotoxicity at 10 µM is -0.731%.

As for `COC(=O)C1=C(C)N=C2SCC(=O)N2C1c1cn(C)nc1C` (stereo unspecified), the cytotoxicity at 10 µM is 8.9%.

With `O=C(Nc1cc(-c2ccccn2)no1)C1CC1`, the cytotoxicity at 10 µM was -5.34%.

In the case of `CC(=O)N1CCC1c1cc(N2CCNC(=O)C2)nc(C)n1` (stereo unspecified), the cytotoxicity at 10 µM was -1.62%.

With `Cc1noc(C2(C)CCCN(C(=O)C(C)C)C2)n1` (stereo unspecified), the cytotoxicity at 10 µM was -3.97%.

Regarding `NC(=O)c1cnc(-c2ccccc2)nc1CCNC(=O)CN1CCCC1`, the cytotoxicity at 10 µM is -1.25%.

As for `Cc1cc(-c2ccccc2C(=O)O)nc(C2CCCN2S(C)(=O)=O)n1` (stereo unspecified), the cytotoxicity at 10 µM is -3.67%.

As to `Cn1c(CN2CCCc3cc(F)cc(F)c32)cc(=O)n(C)c1=O`, the cytotoxicity at 10 µM was 17.3%.

For `CN(C)c1ccc(C(=O)N2CCCCC2CC(N)=O)c(F)c1` (stereo unspecified), the cytotoxicity at 10 µM turned out to be 7.12%.

Regarding `CN(C)c1nc(CNC(=O)NC2CCc3ccccc32)cs1` (stereo unspecified), the cytotoxicity at 10 µM is -3.41%.

Regarding `CCN(CC)S(=O)(=O)NC1CCN(c2ccc(OC)cc2)CC1`, the cytotoxicity at 10 µM was determined as 3.38%.

On to `CC(NC(=O)NCC(C)(C)O)c1ccc(-c2ccncc2)cc1` (stereo unspecified), for which the cytotoxicity at 10 µM is 7.15%.

With `CCN(CC1CCOC1)C(=O)Cn1nnn(-c2cccs2)c1=O` (stereo unspecified), the cytotoxicity at 10 µM is -49.7%.

With `CCn1ccnc1CNCc1ccc(C)cc1OC(C)(C)C`, the cytotoxicity at 10 µM worked out at 1.03%.

In the case of `CC(CCc1ccccc1F)C(=O)NS(C)(=O)=O` (stereo unspecified), the cytotoxicity at 10 µM was found to be 3.12%.

For the compound `O=C(CCn1ccccc1=O)Nc1ccc(C(=O)O)cc1`, the cytotoxicity at 10 µM stood at 4.74%.

Regarding `Cc1ccc(-c2noc(CN3CCC(c4ccn[nH]4)CC3)n2)cc1`, the cytotoxicity at 10 µM was 12.6%.

With `O=S(=O)(CCNCc1ccc(Cl)cc1)N1CCOCC1`, the cytotoxicity at 10 µM turned out to be 4.68%.

With `O=C(CNC(=O)c1c(F)cccc1Cl)Nc1ccc(F)cn1`, the cytotoxicity at 10 µM was determined as 8.46%.

On to `O=C(O)c1nnn(-c2cccc(C(F)(F)F)c2)c1C1CC1`, for which the cytotoxicity at 10 µM was -2.02%.

For the compound `CC(C)c1nnc2n1CC(CNCc1nc3ccccc3o1)CC2` (stereo unspecified), the cytotoxicity at 10 µM was -1.85%.

`Cc1cccc(N(CCC(N)=O)C(=O)c2cnccn2)c1`: the cytotoxicity at 10 µM was -1.74%.

On to `CCc1nc(C(=O)N2CCN(Cc3ccc(Cl)cc3)CC2)c[nH]1`, for which the cytotoxicity at 10 µM is -6.85%.

For the compound `CNC(=O)NC(=O)CN1CCN(CC(F)(F)F)CC1(C)C`, the cytotoxicity at 10 µM was found to be 10.7%.

Consider `CN(c1nc(CSc2nnc(Cn3cncn3)o2)cs1)C1CC1`, for which the cytotoxicity at 10 µM is 6.6%.

In the case of `Cc1cc(NC(=O)CN(c2ccccc2)C(C)C)on1`, the cytotoxicity at 10 µM is -1.54%.

For `CC(C)(C)OC(=O)NC1CCC(NC(=O)c2ccc[nH]2)CC1` (stereo unspecified), the cytotoxicity at 10 µM was -17.1%.

For the compound `CS(=O)(=O)Cc1ccc(CNc2ncc(C#N)cc2Cl)cc1`, the cytotoxicity at 10 µM came out at 3.47%.

Turning to `CN(Cc1ccco1)C(=O)CN1CCN(C)c2ccccc2C1`, the cytotoxicity at 10 µM is -7.2%.

Regarding `CC1(C)CN(C(=O)c2ccc3nncn3c2)CCS1`, the cytotoxicity at 10 µM is -4.5%.

Take `CCc1nc(CC)n(CC(=O)NCc2cccc(C)c2)n1`: the cytotoxicity at 10 µM was -2.25%.

Consider `CCCNC(c1cccnc1)c1ccc(F)cc1F` (stereo unspecified), for which the cytotoxicity at 10 µM was -2%.

Consider `CC(C)N(CCCNC(=O)C1CCOCC1)S(C)(=O)=O`, for which the cytotoxicity at 10 µM worked out at 0.617%.

Turning to `COCCNC(=O)Cn1cc(NC(=O)c2cc(Cl)c(Cl)n2C)cn1`, the cytotoxicity at 10 µM was -4.01%.

In the case of `O=C(c1cc(F)ccc1Br)N1CCN(C(=O)C2CC2)CC1`, the cytotoxicity at 10 µM was determined as 4.9%.

`CCS(=O)(=O)N1CCN(C(C)c2ncc(-c3ccccc3)o2)CC1` (stereo unspecified): the cytotoxicity at 10 µM is 3.44%.

For `CCN(CC(=O)NC)S(=O)(=O)c1cnc2c(c1)c(C)nn2C`, the cytotoxicity at 10 µM was -1.56%.

As to `CCC(=O)Nc1ccc(F)c(S(=O)(=O)NC(C)(C)C)c1`, the cytotoxicity at 10 µM is -1.74%.

With `CN(C)c1nccc(-c2cnc(N(C)C)[nH]c2=O)n1`, the cytotoxicity at 10 µM was -1.17%.

Regarding `CC(C)NC(=O)NCc1cc(-c2cccc(Cl)c2)nn1C`, the cytotoxicity at 10 µM is 3.66%.

Regarding `CC(C)c1cc(CN(C)C(=O)CN2CCC(C(N)=O)CC2)no1`, the cytotoxicity at 10 µM is -0.0154%.

`COc1cc(OC)cc(-n2ccnc2-c2cc3n(n2)CCNC3)c1`: the cytotoxicity at 10 µM is -12.2%.

For the compound `CN(C)C1CCCN(C(=O)c2cccc(-c3ncc[nH]3)c2)CC1` (stereo unspecified), the cytotoxicity at 10 µM stood at 4.2%.

With `Cc1cnc(CNC(=O)CC2CCc3ccccc32)cn1` (stereo unspecified), the cytotoxicity at 10 µM was -0.862%.

Take `CCCn1c(C)c(CC(=O)NCC(C)O)c2c1CC(C)(C)CC2=O` (stereo unspecified): the cytotoxicity at 10 µM is -7.57%.

Consider `Cc1nc(CC(=O)N2CCCC2c2nc(C(C)C)no2)cs1` (stereo unspecified), for which the cytotoxicity at 10 µM amounted to 4.33%.

Turning to `CCCn1ccnc1CN1CC[C@@H](NC(=O)c2cccnc2)[C@H](O)C1`, the cytotoxicity at 10 µM is -7.31%.

As for `Cc1cnc(C(=O)N2CCN(C(=O)CC(C)C)[C@@H]3CS(=O)(=O)C[C@@H]32)cn1`, the cytotoxicity at 10 µM is -3.06%.

Consider `O=C(CCn1cncn1)N1CCC2(CC1)[C@H](O)C[C@@H]2OCCO`, for which the cytotoxicity at 10 µM was -0.387%.

With `CN1N=C(C(=O)N2CCCC(CCc3ccccc3)C2)CCC1=O` (stereo unspecified), the cytotoxicity at 10 µM was -10.5%.

Consider `CCN(Cc1cnn(C)c1)C[C@H]1CC[C@@H](Cc2ccc(C)nc2)O1`, for which the cytotoxicity at 10 µM is 5.24%.

With `CC(=O)N1CCc2[nH]cnc2C1C1=CCCN(CCn2cccc2)C1` (stereo unspecified), the cytotoxicity at 10 µM amounted to 0.375%.

Consider `CC(=O)c1cc(CN2CCCC23CCN(c2ccccn2)CC3)cs1`, for which the cytotoxicity at 10 µM was -7.69%.

Consider `CC(C)n1cc(CN(Cc2ccsc2)CC2CCCO2)cn1` (stereo unspecified), for which the cytotoxicity at 10 µM was -7.89%.

Consider `Cc1ccc(Oc2ncccc2CNC(=O)C2COC(=O)N2)c(F)c1F` (stereo unspecified), for which the cytotoxicity at 10 µM is 1.82%.

Regarding `COc1ccc(CC(=O)N2CCCC(Cn3cc(CN)nn3)C2)cc1` (stereo unspecified), the cytotoxicity at 10 µM came to 7.22%.

As to `Cc1ccc(C(=O)N2CCCC(N)CC2)cc1N1CCNC1=O` (stereo unspecified), the cytotoxicity at 10 µM was -4.35%.

Take `c1cc(CCNc2ncnc3c2CCN(Cc2ccoc2)CC3)ccn1`: the cytotoxicity at 10 µM amounted to 9.08%.

Turning to `Cc1nc(N2Cc3cnn(Cc4ccc(F)cc4)c3C2)no1`, the cytotoxicity at 10 µM is -3.05%.

Turning to `Cc1cnccc1NCCNC1CCSCC1`, the cytotoxicity at 10 µM is -9.44%.

On to `Cc1c(-c2c(-c3ccccc3)ncn2[C@H](CO)C(=O)O)cnn1C`, for which the cytotoxicity at 10 µM came out at 4.28%.

Regarding `CCCN1CCC(Cc2noc(-c3cc4cccnc4nc3C)n2)CC1`, the cytotoxicity at 10 µM was -0.749%.

Take `CCCS(=O)(=O)N1C[C@H]2OC(=O)N(CCc3cccc(Cl)c3)[C@H]2C1`: the cytotoxicity at 10 µM is -2.12%.

On to `CN(C)C(=O)c1ccc2c(c1)N(C)C(CC(=O)NC(C)(C)CO)CO2` (stereo unspecified), for which the cytotoxicity at 10 µM is 8.38%.

For the compound `CCC(CO)N(Cc1ccccn1)C(=O)c1ccc2c(c1)CCO2` (stereo unspecified), the cytotoxicity at 10 µM is -14.2%.

Regarding `CN(Cc1ccon1)C(=O)C1CC(=O)N(Cc2ccncc2)C1` (stereo unspecified), the cytotoxicity at 10 µM is -0.368%.

With `Fc1ccc(Oc2ccc(CNCC3CNc4ccnn4C3)cn2)cc1` (stereo unspecified), the cytotoxicity at 10 µM is -11.6%.

On to `CCc1nccn1C1CCCN(C(=O)c2ccc3c(c2)nnn3C)C1` (stereo unspecified), for which the cytotoxicity at 10 µM was -10.6%.

As for `CCc1nc(C(=O)N2CCCCC2)nn1-c1ccccc1Cl`, the cytotoxicity at 10 µM came to 2.1%.

`CCC(O)CN1CCN(C(=O)c2cnc3n[nH]c(C)c3c2)CC1` (stereo unspecified): the cytotoxicity at 10 µM is -5%.

For the compound `COCCN(CCOC)C(=O)Nc1cc(C(F)(F)F)c[nH]c1=O`, the cytotoxicity at 10 µM is -4.28%.

In the case of `CC(=O)N(Cc1ncc(C)o1)C1CCN(CCc2cccs2)C1` (stereo unspecified), the cytotoxicity at 10 µM is -8.85%.

Turning to `Cc1cc(C)n(CC2CCCCN2CCC(=O)Nc2cc(C)on2)n1` (stereo unspecified), the cytotoxicity at 10 µM was -1.03%.

In the case of `CC(C)c1noc(C(C)N2CCN(Cc3ccsc3)CC2)n1` (stereo unspecified), the cytotoxicity at 10 µM was -6.85%.

In the case of `CC(=O)NCC1CCN(C(=O)c2csc(-c3ccc(C)cc3C)n2)CC1`, the cytotoxicity at 10 µM was -10.8%.

Take `Cc1cc(C(=O)N2CCN(C(=O)Cc3ccccn3)CC2)c(C)s1`: the cytotoxicity at 10 µM is 6.18%.

With `O=C(c1cccc(CNS(=O)(=O)c2ccccc2F)c1)N1CCCC1`, the cytotoxicity at 10 µM was -0.0481%.

Regarding `CC(CNC(=O)Nc1cn[nH]c1)N1CCOCC1` (stereo unspecified), the cytotoxicity at 10 µM turned out to be 1.92%.

On to `Cc1nc(C)n(CC2CCCN(Cc3ccc(C(N)=O)cc3)C2)n1` (stereo unspecified), for which the cytotoxicity at 10 µM was 0.818%.

Turning to `Cc1nnc([C@@H]2C[C@H]3CN(C(=O)c4c(C)noc4C)C[C@H]3O2)[nH]1`, the cytotoxicity at 10 µM stood at 15.2%.

Regarding `Cc1nc(Nc2nncs2)cc(C2CNC2)n1`, the cytotoxicity at 10 µM stood at 5.88%.

In the case of `O=C1CC[C@H]2[C@H](CCN2c2ccccn2)N1CC1CCOCC1`, the cytotoxicity at 10 µM is -36.4%.

For the compound `CC(C)N1CCc2c(c(COc3cccnc3)nn2CC2CC2)C1`, the cytotoxicity at 10 µM worked out at 6.49%.

For the compound `CC(C)c1nn(C)c(N(C)C)c1CNC1CCN(C2CC2)CC1`, the cytotoxicity at 10 µM came out at 5.6%.

As for `Cc1noc(C)c1CN1CCOC2(CCCN(c3nncs3)C2)C1` (stereo unspecified), the cytotoxicity at 10 µM is -2.82%.

With `CC(C)N(C)Cc1cncc2c1CCN(C(=O)c1cccc(C#N)c1)C2`, the cytotoxicity at 10 µM came to 4.01%.

Consider `CC(C)=CCN1C(=O)[C@@H]2CC[C@H]1CN(c1ncccn1)C2`, for which the cytotoxicity at 10 µM came out at 9.14%.
